Assay results taken from article PMC7368294 (Proceedings of the National Academy of Sciences of the …, 2020).

Assays:
[1] = target: T1, Dα1/Dα2/Dβ1 nAChR (Drosophila melanogaster, UniProt P04755+P09478+P17644); assay: cell-based; design: species or system Xenopus laevis oocytes
T1 sequence (P09478 22-567): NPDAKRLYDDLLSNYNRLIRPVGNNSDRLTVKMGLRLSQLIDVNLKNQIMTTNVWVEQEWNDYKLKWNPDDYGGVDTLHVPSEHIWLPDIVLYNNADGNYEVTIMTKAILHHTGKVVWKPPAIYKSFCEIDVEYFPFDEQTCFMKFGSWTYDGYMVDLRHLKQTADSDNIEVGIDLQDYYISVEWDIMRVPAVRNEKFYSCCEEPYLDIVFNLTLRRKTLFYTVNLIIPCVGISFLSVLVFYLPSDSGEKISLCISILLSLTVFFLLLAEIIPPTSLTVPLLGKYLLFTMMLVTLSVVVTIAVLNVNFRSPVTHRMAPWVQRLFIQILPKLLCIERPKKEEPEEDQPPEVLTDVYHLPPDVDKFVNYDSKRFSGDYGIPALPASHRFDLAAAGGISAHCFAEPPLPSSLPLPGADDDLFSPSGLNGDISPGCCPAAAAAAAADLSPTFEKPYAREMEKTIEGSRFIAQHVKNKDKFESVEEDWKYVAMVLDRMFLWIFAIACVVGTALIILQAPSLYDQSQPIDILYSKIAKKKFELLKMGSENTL
T1 sequence (P17644 22-576): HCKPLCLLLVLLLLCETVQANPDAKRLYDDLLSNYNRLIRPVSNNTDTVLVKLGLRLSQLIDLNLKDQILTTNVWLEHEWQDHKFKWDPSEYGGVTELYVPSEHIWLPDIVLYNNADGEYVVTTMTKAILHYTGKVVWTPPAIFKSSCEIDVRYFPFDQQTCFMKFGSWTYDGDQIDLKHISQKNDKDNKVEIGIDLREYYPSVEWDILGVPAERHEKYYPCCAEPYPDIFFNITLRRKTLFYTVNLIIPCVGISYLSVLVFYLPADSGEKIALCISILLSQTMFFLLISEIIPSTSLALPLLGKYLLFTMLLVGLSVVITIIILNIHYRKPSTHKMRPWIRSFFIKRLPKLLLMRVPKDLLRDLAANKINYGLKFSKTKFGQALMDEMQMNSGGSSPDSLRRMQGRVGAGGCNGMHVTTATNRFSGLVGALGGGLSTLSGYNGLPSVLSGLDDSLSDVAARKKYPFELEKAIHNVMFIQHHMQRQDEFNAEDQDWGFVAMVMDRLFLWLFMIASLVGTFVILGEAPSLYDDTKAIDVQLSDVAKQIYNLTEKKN
T1 sequence (P04755 25-521): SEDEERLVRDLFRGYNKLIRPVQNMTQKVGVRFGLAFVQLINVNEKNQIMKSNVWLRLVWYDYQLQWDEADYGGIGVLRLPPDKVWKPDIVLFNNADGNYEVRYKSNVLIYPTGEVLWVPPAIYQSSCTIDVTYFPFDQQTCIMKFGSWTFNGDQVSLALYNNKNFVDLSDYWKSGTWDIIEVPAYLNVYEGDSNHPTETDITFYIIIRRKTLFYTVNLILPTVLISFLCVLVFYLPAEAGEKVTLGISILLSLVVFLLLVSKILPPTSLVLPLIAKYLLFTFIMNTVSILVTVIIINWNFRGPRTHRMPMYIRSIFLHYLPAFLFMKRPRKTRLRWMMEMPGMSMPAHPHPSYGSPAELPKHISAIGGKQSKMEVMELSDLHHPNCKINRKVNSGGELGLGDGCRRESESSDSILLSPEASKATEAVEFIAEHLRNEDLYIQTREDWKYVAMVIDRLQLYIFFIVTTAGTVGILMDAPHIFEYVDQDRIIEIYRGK

[2] = target: T2, Dα1/Dβ1/Dβ2 nAChR (Drosophila melanogaster, UniProt P04755+P09478+P25162); assay: cell-based; design: species or system Xenopus laevis oocytes
T2 sequence (P09478 22-567): T1 sequence (P09478 22-567)
T2 sequence (P04755 25-521): T1 sequence (P04755 25-521)
T2 sequence (P25162 19-519): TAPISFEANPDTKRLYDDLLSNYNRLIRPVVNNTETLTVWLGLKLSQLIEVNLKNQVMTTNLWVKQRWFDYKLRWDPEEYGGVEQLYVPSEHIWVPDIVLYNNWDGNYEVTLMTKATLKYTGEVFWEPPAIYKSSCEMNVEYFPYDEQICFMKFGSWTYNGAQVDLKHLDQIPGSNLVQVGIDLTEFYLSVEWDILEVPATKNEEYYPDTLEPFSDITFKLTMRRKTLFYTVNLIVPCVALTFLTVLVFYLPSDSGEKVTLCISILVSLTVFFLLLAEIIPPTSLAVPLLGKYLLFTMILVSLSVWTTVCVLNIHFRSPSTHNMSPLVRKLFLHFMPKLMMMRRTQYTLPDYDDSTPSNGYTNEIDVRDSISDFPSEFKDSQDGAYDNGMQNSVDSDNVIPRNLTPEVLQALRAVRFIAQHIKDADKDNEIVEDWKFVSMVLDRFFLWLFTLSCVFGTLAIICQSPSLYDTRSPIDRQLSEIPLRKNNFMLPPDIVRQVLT

[3] = target: T3, Dα1/Dβ1 nAChR (Drosophila melanogaster, UniProt P04755+P09478); assay: two-electrode voltage clamp of Xenopus oocytes, agonist concentration-response; type: cell-based
T3 sequence (P09478 22-567): T1 sequence (P09478 22-567)
T3 sequence (P04755 25-521): T1 sequence (P04755 25-521)
Method in brief: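 Oocytes were collagenase-defolliculated, injected with subunit and cofactor cRNAs (100 ng⋅μL−1 each) and kept 3–7 d at 16 °C. Cells were clamped at −100 mV and perfused with saline containing 0.5 μM atropine. Agonists were applied 5 s at 3-min intervals after stable 100 μM ACh responses. Peak currents were normalized to 100 μM ACh and Hill-fitted. n = 5, ≥2 frogs; DMSO <0.1%.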

[4] = target: Dα1/Dα2/Dβ1/Dβ2 nAChR (Drosophila melanogaster, UniProt P04755+P09478+P17644+P25162); assay: cell-based; design: species or system Xenopus laevis oocytes
[5] = target: T2, Dα1/Dβ1/Dβ2 nAChR; assay: two-electrode voltage clamp of Xenopus oocytes, agonist concentration-response; type: cell-based
[6] = target: T1, Dα1/Dα2/Dβ1 nAChR; assay: as above; type: cell-based
[7] = target: T3, Dα1/Dβ1 nAChR; assay: cell-based; design: species or system Xenopus laevis oocytes

Compound	EC50 [1]	EC50 [2]	EC50 [3]	EC50 [4]	EC50 [5]	EC50 [6]	EC50 [7]
CN/C(=N\[N+](=O)[O-])NCc1cnc(Cl)s1 [clothianidin]	2950 nM	219 nM	61.7 nM	309 nM	–	–	–
N#C/N=C1\SCCN1Cc1ccc(Cl)nc1 [thiacloprid]	–	–	22.9 nM	–	18.6 nM	234 nM	–
O=[N+]([O-])NC1=NCCN1Cc1ccc(Cl)nc1 [imidacloprid]	–	–	–	–	107 nM	407 nM	174 nM
